According to ChEMBL document CHEMBL4765486, “Novel Nonsecosteroidal Vitamin D Receptor Modulator Combined with Gemcitabine Enhances Pancreatic Cancer Therapy through Remodeling of the Tumor Microenvironment” (J Med Chem, 2021):
pIC50: −log10 of the molar value. Calls of active or inactive are those of the source. Unless noted, the rule behind the calls is not given here.

What was measured:
DSL-6A/C1 [1] = details: Rattus norvegicus, dose 100.0 mg/kg, time 12.0 day
[2] = target: T1, Vitamin D3 receptor (Homo sapiens) (UniProt P11473); experiment: Binding affinity to VDR (unknown origin) at 1 uM by fluorescence polarization assay relative to calcipotriol; details: filed as agonist
T1 sequence (whole entry): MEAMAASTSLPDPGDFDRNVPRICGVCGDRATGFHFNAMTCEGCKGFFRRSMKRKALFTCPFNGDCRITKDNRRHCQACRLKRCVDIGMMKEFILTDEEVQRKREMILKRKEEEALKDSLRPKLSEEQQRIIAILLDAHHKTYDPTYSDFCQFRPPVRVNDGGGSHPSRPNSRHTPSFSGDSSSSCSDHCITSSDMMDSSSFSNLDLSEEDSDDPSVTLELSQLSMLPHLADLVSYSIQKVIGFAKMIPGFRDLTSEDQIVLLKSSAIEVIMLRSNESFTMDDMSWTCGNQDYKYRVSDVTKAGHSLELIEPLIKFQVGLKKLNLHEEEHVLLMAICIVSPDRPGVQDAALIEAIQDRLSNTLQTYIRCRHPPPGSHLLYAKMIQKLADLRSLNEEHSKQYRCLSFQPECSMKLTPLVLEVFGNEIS
Method in brief: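 PolarScreen VDR competitor fluorescence polarization assay with compounds at 1 μM in triplicate. Read-out used 535 nm excitation and 590 nm emission filters.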

LTC-14 [3] = experiment: Inhibition of rat LTC-14 cells activation assessed as inhibition of Fgf mRNA expression at 0.5 uM treated under conditioned media of DSL-6A/C1 cells for 24 hrs by q-PCR analysis; assay type: functional, cell-based
Method in brief: (§1)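 LTC-14 PSCs were exposed for 24 h to conditioned medium from rat DSL-6A/C1 cancer cells containing compound at 0.5 μM. Pdgfa, Pdgfb, Fgf2, Hgf and Periodin mRNA were quantified by RT-qPCR. Three repeats, mean ± SD versus CM alone.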

DSL-6A/C1 [4] = experiment: (§2) Potentiation of gemcitabine-induced antitumor activity against luciferase-tagged rat DSL-6A/C1 cells and GFP-tagged LTC-14 cells co-inoculated in orthotropic xenograft BALB/c nude mouse model of pancreatic cancer assessed as reduction in tumor volume at 500 ug/kg, ip administered once every 3 days for 12 days coadministered with gemcitabine at 100 mg/kg and measured after 3 days post last dose by IVIS optical imaging analysis; assay type: functional, organism-based; details: dose 500.0 µg/kg, time 12.0 day
Method in brief: (§3)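 DSL-6A/C1-luci and LTC-14-GFP cells were co-inoculated orthotopically into the pancreas of nude mice, n=5 per group. Treatment began 7 days after grafting (methods) or 14 days (text). Gemcitabine 100 mg/kg ip every 3 days, alone or with compound 500 μg/kg or calcipotriol 60 μg/kg in ethanol/polyoxyethylene castor oil/saline (1:1:18), for 12 days. Tumour growth was followed by bioluminescence imaging.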

[5] = target: T1, Vitamin D3 receptor (Homo sapiens); experiment: Agonist activity at VDR (unknown origin) expressed in HEK293 cells co-transfected with pGL4.27-SPP3-Luc and CMV-hRXRalpha and pCMX-Renilla plasmids after 24 hrs by dual luciferase reporter gene assay; assay type: cell-based; details: filed as agonist, dose 0.0001-1 µM
Method in brief: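 HEK293 cells in 48-well plates were transfected per well with 40 ng TK-Spp×3-LUC reporter, 20 ng pCMX-Renilla, 30 ng pENTER-CMV-hRXRα and 100 ng pCMX-VDR using Lipofectamine 2000. Compounds were added 8 h post-transfection, and dual-luciferase activity was read 24 h later. Firefly signal was normalised to Renilla. The experiment was run three times.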

[6] = Cytotoxicity against rat LTC-14 cells assessed as reduction in cell proliferation incubated for 24 hrs by MTT assay; assay type: cell-based; details: LTC-14, 24 h
LTC-14 [7] = experiment: Inhibition of rat LTC-14 cells activation assessed as inhibition of Hgf mRNA expression at 0.5 uM treated under conditioned media of DSL-6A/C1 cells for 24 hrs by q-PCR analysis; assay type: functional, cell-based
Method in brief: as §1

LTC-14 [8] = experiment: Inhibition of rat LTC-14 cells interaction with DSL-6A/C1 cells in conditioned media assessed as inhibition of PDGF-A protein expression at 0.5 uM measured after 24 hrs by Western blot analysis; assay type: functional, cell-based
Method in brief: (§4)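 LTC-14 cells were treated for 24 h with DSL-6A/C1 conditioned medium plus compound (0.5 μM). Proteins were separated on 10% SDS-PAGE, transferred to PVDF and probed with rabbit anti-PDGF-A or anti-POSTN, with β-actin as loading reference.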

LTC-14 [9] = experiment: Inhibition of rat LTC-14 cells interaction with DSL-6A/C1 cells in conditioned media assessed as inhibition of POSTN protein expression at 0.5 uM measured after 24 hrs by Western blot analysis; assay type: functional, cell-based
Method in brief: as §4

Mus musculus [10] = experiment: (§5) Inhibition of GFP-tagged rat LTC-14 cells activation in BALB/c nude mouse xenografted along with luciferase-tagged DSL-6A/C1-Luc cells assessed as reduction in alpha-smooth muscle actin expression in tumor at 500 ug/kg, ip administered once every 3 days for 12 days coadministered with gemcitabine at 100 mg/kg by DAPI staining based laser confocal scanning microscopy; assay type: functional, organism-based; details: dose 500.0 µg/kg, time 12.0 day
Method in brief: (§6)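 Tumours were taken from orthotopic co-inoculated nude mice given gemcitabine 100 mg/kg plus compound (500 μg/kg) or calcipotriol (60 μg/kg) ip for 12 days. Sections were fixed in 4% PFA, permeabilised with 0.5% Triton X-100 and blocked in 5% BSA. They were incubated with anti-α-SMA overnight at 4 °C, then an Alexa Fluor 594 secondary for 1 h at 37 °C, DAPI-counterstained and imaged by confocal microscopy.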

LTC-14 [11] = experiment: Inhibition of rat LTC-14 cells activation assessed decrease in TGF-beta1 induced Acta2 mRNA expression at 0.5 uM incubated for 24 hrs by q-PCR analysis; assay type: functional, cell-based
Method in brief: (§7)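 Immortalized rat PSC line LTC-14, about 1×10^5 cells per well, was grown 24 h at 37 °C in 5% CO2. Cells then received compound (0.5 μM) plus TGF-β1 for 24 h; TGF-β1 is stated as 0.5 ng/mL in the text and 5 ng/mL in the methods. Col1a1 and Acta2 mRNA were measured by RT-qPCR. Mean ± SD versus TGF-β1 alone.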

LTC-14 [12] = experiment: Inhibition of rat LTC-14 cells activation assessed as inhibition of PDGFA mRNA expression at 0.5 uM treated under conditioned media of DSL-6A/C1 cells for 24 hrs by q-PCR analysis; assay type: functional, cell-based
Method in brief: as §1

LTC-14 [13] = experiment: Inhibition of rat LTC-14 cells activation assessed as inhibition of Periodin-mRNA expression at 0.5 uM treated under conditioned media of DSL-6A/C1 cells for 24 hrs by q-PCR analysis; assay type: functional, cell-based
Method in brief: as §1

Vitamin D3 receptor = target: T2, Vitamin D3 receptor (Homo sapiens, UniProt P11473); experiment: Binding affinity to VDR (unknown origin) by fluorescence polarization assay
T2 sequence (P11473 whole entry): T1 sequence (whole entry)
Method in brief: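 Competitive VDR binding was measured by PolarScreen fluorescence polarization, in triplicate.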

[14] = Cytotoxicity against rat DSL-6A/C1 cells assessed as reduction in cell proliferation at 0.5 uM incubated for 24 hrs by MTT assay; assay type: cell-based; details: dsl-6a/c1, 24 h
LTC-14 [15] = experiment: Inhibition of rat LTC-14 cells activation assessed as reduction in ECM deposition resulting in doxorubicin accumulation in PSC spheres pretreated with compounds followed by doxorubicin addition by laser confocal microscopy analysis; assay type: functional, cell-based
Method in brief: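 LTC-14 cells were grown in 3D culture to form PSC spheres and treated with compounds. Fluorescent doxorubicin was then added, and its penetration into the spheres was imaged by laser confocal microscopy. Three repeats, versus untreated control.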

LTC-14 [16] = experiment: Inhibition of rat LTC-14 cells activation assessed as inhibition of PDGFB mRNA expression at 0.5 uM treated under conditioned media of DSL-6A/C1 cells for 24 hrs by q-PCR analysis; assay type: functional, cell-based
Method in brief: as §1

LTC-14 [17] = experiment: Inhibition of rat LTC-14 cells activation assessed decrease in TGF-beta1 induced collagen 1 protein expression at 0.5 uM incubated for 24 hrs by Western blot analysis; assay type: functional, cell-based
Method in brief: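 LTC-14 cells were treated for 24 h with compound (0.5 μM) plus TGF-β1 (0.5 ng/mL in the text, 5 ng/mL in the methods). Lysates were run on 10% SDS-PAGE, transferred to PVDF and probed with rabbit anti-collagen I, with β-actin as reference. Bands were quantified by densitometry versus TGF-β1 alone.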

DSL-6A/C1 [18] = experiment: Antiproliferative activity against rat DSL-6A/C1 cells assessed as reduction in cell viability at 0.5 uM treated with conditioned media of LTC-14 cells for 24 hrs by MTT assay; assay type: functional, cell-based
Method in brief: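 Rat pancreatic cancer DSL-6A/C1 cells were cultured in supernatant from LTC-14 PSCs (PSC-CM) with compound added at 0.5 μM for 24 h. Viability was then read by MTT: 4 h incubation with MTT (5 mg/mL stock), absorbance at 570 nm. Run in triplicate, compared with PSC-CM alone.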

LTC-14 [19] = experiment: Inhibition of rat LTC-14 cell activation assessed decrease in TGF-beta1 induced Colla1 mRNA expression at 0.5 uM incubated for 24 hrs by q-PCR analysis; assay type: functional
Method in brief: as §7

DSL-6A/C1 [20] = experiment: Antiproliferative activity against rat DSL-6A/C1 cells assessed as reduction in cell viability at 0.5 uM incubated for 24 hrs compound treated LTC-14-CM cells by MTT assay; assay type: functional, cell-based
Method in brief: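 LTC-14 PSCs were pretreated with compound for 24 h. Their collected supernatant was used to culture DSL-6A/C1 cells, and proliferation was read by MTT: 4 h incubation with MTT (5 mg/mL stock), absorbance at 570 nm. Run in triplicate, compared with untreated PSC-CM.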

Mus musculus [21] = experiment: as §5, with “60” for “500”, “mg/kg and measured after 3 days post last dose and” for “mg/kg”; assay type: functional, organism-based; details: dose 60.0 µg/kg, time 12.0 day
Method in brief: as §6

DSL-6A/C1 [22] = experiment: as §2, with “against” for “against luciferase-tagged”, “DSL-6A/C1-Luc” for “DSL-6A/C1”, “LTC-14-GFP” for “GFP-tagged LTC-14”, “60” for “500”; assay type: functional, organism-based; details: dose 60.0 µg/kg, time 12.0 day
Method in brief: as §3

Compound | RBA [2] | inhibition (LTC-14 [3]) | TGI (DSL-6A/C1 [4]) | Activity [5] | pIC50 [6] | inhibition (LTC-14 [7]) | inhibition (LTC-14 [8]) | inhibition (LTC-14 [9]) | inhibition (Mus musculus [10]) | inhibition (LTC-14 [11]) | inhibition (LTC-14 [12]) | inhibition (LTC-14 [13]) | pIC50 (Vitamin D3 receptor) | Activity [14] | inhibition (LTC-14 [15]) | inhibition (LTC-14 [16]) | inhibition (LTC-14 [17]) | Activity (DSL-6A/C1 [18]) | inhibition (LTC-14 [19]) | Activity (DSL-6A/C1 [20]) | further results
Nc1ccn([C@@H]2O[C@H](CO)[C@@H](O)C2(F)F)c(=O)n1 |  |  |  |  |  |  |  |  |  |  |  |  |  |  |  |  |  |  |  |  | TGI (DSL-6A/C1 [1]): inactive
CCN(CC)CCCNC(=O)c1ccc(C(CC)(CC)c2ccc(OCCC(C)(C)O)c(C)c2)n1CC | 85% | Active | Active | Dose-dependent effect | < 5.00 | Active | Active | Active | Active | Active | Active | Active | 7.03 | Non-Toxic | Active | Active | Active | inactive | Active | Active | 
CCn1cc(C(CC)(CC)c2ccc(OCC(C)O)c(C)c2)cc1C(=O)NCC(O)CO (centres undefined) | 86% | Active | Active | Dose-dependent effect | < 5.00 | Active | Active | Active | Active | Active | Active | Active | 7.09 | Non-Toxic | Active | Active | Active | inactive | Active | Active | 
C=C1/C(=C/C=C2\CCC[C@]3(C)[C@@H]([C@H](C)/C=C/[C@@H](O)C4CC4)CC[C@@H]23)C[C@@H](O)C[C@@H]1O |  |  |  | Dose-dependent effect | < 5.00 |  |  |  |  | Active |  |  |  | Non-Toxic |  |  | Active |  | Active |  | inhibition (Mus musculus [21]): Active; Activity (DSL-6A/C1 [22]): Active
